Published values gathered from unrelated publications.
Lines come from different studies, so protocols differ.
Target: Ephrin type-B receptor 3 (EPHB3, Homo sapiens, UniProt P54753)
One construct used (P54753 34-998): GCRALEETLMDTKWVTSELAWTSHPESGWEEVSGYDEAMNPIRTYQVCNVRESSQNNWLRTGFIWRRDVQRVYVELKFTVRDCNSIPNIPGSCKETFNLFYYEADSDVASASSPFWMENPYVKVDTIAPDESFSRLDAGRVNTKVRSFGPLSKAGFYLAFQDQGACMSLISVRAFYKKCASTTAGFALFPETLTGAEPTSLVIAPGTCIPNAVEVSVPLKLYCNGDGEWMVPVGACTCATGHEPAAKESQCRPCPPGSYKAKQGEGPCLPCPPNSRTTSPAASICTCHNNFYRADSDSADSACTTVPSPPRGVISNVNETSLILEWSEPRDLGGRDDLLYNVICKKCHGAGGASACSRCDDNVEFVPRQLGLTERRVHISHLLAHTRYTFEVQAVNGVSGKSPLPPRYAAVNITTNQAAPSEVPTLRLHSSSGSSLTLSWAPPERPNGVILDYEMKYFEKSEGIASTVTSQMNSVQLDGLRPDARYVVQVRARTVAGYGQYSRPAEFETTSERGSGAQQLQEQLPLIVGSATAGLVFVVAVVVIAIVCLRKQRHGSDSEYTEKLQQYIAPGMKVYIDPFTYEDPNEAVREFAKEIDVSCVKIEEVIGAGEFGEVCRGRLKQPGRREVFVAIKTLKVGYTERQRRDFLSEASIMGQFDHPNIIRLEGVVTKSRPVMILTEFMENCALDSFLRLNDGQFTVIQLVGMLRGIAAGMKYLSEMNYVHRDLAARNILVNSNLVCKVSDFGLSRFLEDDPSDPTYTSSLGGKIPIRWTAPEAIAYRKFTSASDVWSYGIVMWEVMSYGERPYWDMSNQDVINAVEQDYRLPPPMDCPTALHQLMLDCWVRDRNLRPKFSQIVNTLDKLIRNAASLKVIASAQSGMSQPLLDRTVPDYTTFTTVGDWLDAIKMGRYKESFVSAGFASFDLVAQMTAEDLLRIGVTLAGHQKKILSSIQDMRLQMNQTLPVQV

`Nc1ncc2c(n1)-c1c([nH]c3ccc(C#CC4CC4)cc13)CCCC2` gave a remaining binding of 100% (binding; competition with immobilised ligand; 1 µM).
The remaining binding of `Cc1cnc(Nc2ccc(C(=O)N3CCC(N4CCCC4)CC3)cc2)nc1-c1cc2ccccc2s1` is reported as 77% (binding; competition with immobilised ligand; 1 µM).
`COc1cnc(Nc2cccc(S(N)(=O)=O)c2)nc1N1CCN(c2ccccc2)C(=O)C1` gave a remaining binding of 100% (binding; competition with immobilised ligand; 1 µM).
With `CCN1CCN(Cc2ccc(C(=O)Nc3ccc(C)c(Oc4ccc5c(c4)CC(=O)N5)c3)cc2C(F)(F)F)CC1` the remaining binding was 100% (binding; competition with immobilised ligand; 1 µM).
`C[C@@H]1CCN(c2nccc(-c3cnn4ncccc34)n2)C1` has a remaining binding of 100% (binding; 1 µM).
`C[C@@H](c1cccc(C#N)c1)n1cc(Cl)cc(C(N)=O)c1=N` gave a remaining binding of 85% (cell-free assay; competition with immobilised ligand; 1 µM).
For `COc1cnc(Nc2cccc(S(N)(=O)=O)c2)nc1N1CCN(c2ccccc2)CC1`, the remaining binding was 100% (binding; competition with immobilised ligand; 1 µM).
For `c1cnn2ncc(-c3ccnc(N4CCC45COC5)n3)c2c1`, the remaining binding was 87% (binding; 1 µM).
`COc1ncc2cc3ccccc3nc2c1C#N` gave a remaining binding of 1.4% (cell-free assay; competition with immobilised ligand; 5 µM).
With `CN(CCCC(F)(F)F)c1nccc(-c2cnn3ncccc23)n1` the remaining binding was 87% (binding; 1 µM).
`CCS(=O)(=O)c1cc2cc(C[C@@](O)(CC(C)(C)c3ccc(F)cc3C(N)=O)C(F)(F)F)[nH]c2cn1` has a remaining binding of 92% (cell-free assay; competition with immobilised ligand; 1 µM).
For `O=C(NCCCN1CCOCC1)c1ccc(Nc2ncc(Cl)c(-c3ccc(Cl)s3)n2)cc1`, the remaining binding was 95% (binding; competition with immobilised ligand; 1 µM).
`O=S(=O)(NC1CCC(c2cc(F)ccc2F)(S(=O)(=O)c2ccc(Cl)cc2)CC1)C(F)(F)F` (centres unmarked) has a remaining binding of 100% (cell-free assay; competition with immobilised ligand; 1 µM).
The remaining binding of `N[C@H]1CCN(c2nccc(-c3cnn4ncccc34)n2)C1` is reported as 97% (binding; 1 µM).
The remaining binding of `COc1ccc2c(c1)O[C@@H](c1ccc(OC)c(OC)c1)C[C@H]2NC(=O)C1(c2ccc3c(c2)OC(F)(F)O3)CC1` is reported as 90% (cell-free assay; competition with immobilised ligand; 1 µM).
`F[C@@H]1CCN(c2nccc(-c3cnn4ncccc34)n2)C1` has a remaining binding of 77% (binding; 1 µM).
`O=C1NC(c2ccccn2)Sc2ccccc21` (centres unmarked) gave a remaining binding of 80% (cell-free assay; competition with immobilised ligand; 1 µM).
`Cc1cnn2ncc(-c3ccnc(N(C)C)n3)c2c1` gave a remaining binding of 100% (binding; 1 µM).
For `CNC(=O)Nc1ccc2c(c1)CC[C@@]21OC(=O)N(CC(=O)N(Cc2ccc(F)cc2)[C@@H](C)C(F)(F)F)C1=O`, the remaining binding was 80% (cell-free assay; competition with immobilised ligand; 1 µM).
For `O=C(Nc1c[nH]nc1C(=O)NC1CCNCC1)c1cc(F)cc(F)c1`, the remaining binding was 100% (binding; competition with immobilised ligand; 1 µM).
